# Data: ChEMBL document CHEMBL5303300, “EUbOPEN Chemogenomics Library - Multiplex” (2023)
# Values joined by “and” are separate entries in the source; they are usually repeats but may differ in a detail not shown here. Identical values can stand only once.
# Legend:
# U2OS = assay: Multiplex assay against U2OS; type: toxicity, cell-based; conditions: human, number of replicates 2
# Summary of the method: (§1)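 Phenotypes for tubulin, mitochondrial mass and membrane permeability are expressed as per cents of healthy-nucleus cells. Cells were stained live at seeding with Hoechst33342, BioTracker Green Microtubule Cytoskeleton Dye, MitoTracker Red and Annexin V Alexa Fluor 680, then imaged after compound addition on a CQ1 microscope at 37°C and 5% CO2. Machine-learning gating in CellPathfinder separated Hoechst high-intensity objects from normal cells, divided normal cells by nuclear state (healthy, pyknosed, fragmented) and divided pyknosed cells into mitotic or apoptotic.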
# Fibroblast = assay: Multiplex assay against human fibroblast; type: toxicity, cell-based; conditions: number of replicates 2; summary of the method: as §1
# [1] = 24 h, 10 µM, compound concentration 10 uM
# [2] = 48 h, 1 µM, compound concentration 1 uM
# [3] = 48 h, 10 µM, compound concentration 10 uM
# [4] = 12 h, 1 µM, compound concentration 1 uM
# [5] = 12 h, 10 µM, compound concentration 10 uM
# [6] = 24 h, 1 µM, compound concentration 1 uM
smiles,measurement,setting,value
CC(C)S(=O)(=O)c1ccccc1Nc1nc(N[C@@H]2CCCN(CCCCCCCNC(=O)COc3cccc4c3C(=O)N(C3CCC(=O)N(C)C3=O)C4=O)C2)ncc1Cl (stereo not given in full),Population Apoptotic (%),U2OS; [1],85% and 93%
same,Population Fragmented Nuclei (%),U2OS; [1],8% and 12%
same,Population Hoechst High Intensity Objects (%),U2OS; [1],0% and 1%
same,Population Membrane Permeable-Phenotype (%),U2OS; [1],50% and 40%
same,Population Mitochondria Different-Phenotype (%),U2OS; [1],50% and 64%
same,Population Mitotic Cells (%),U2OS; [1],14% and 6%
same,Population Normal (%),U2OS; [1],100% and 98%
same,Population Pyknosed Nuclei (%),U2OS; [1],84% and 57%
same,Population Tubulin-Different-Phenotype (%),U2OS; [1],100% and 68%
same,Population Apoptotic (%),U2OS; [2],89% and 93%
same,Population Fragmented Nuclei (%),U2OS; [2],19% and 13%
same,Population Healthy Nuclei (%),U2OS; [2],29% and 44%
same,Population Hoechst High Intensity Objects (%),U2OS; [2],0%
same,Population Membrane Permeable-Phenotype (%),U2OS; [2],5% and 9%
same,Population Mitochondria Different-Phenotype (%),U2OS; [2],0% and 5%
same,Population Mitotic Cells (%),U2OS; [2],10% and 6%
same,Population Normal (%),U2OS; [2],100% and 99%
same,Population Pyknosed Nuclei (%),U2OS; [2],50% and 41%
same,Population Tubulin-Different-Phenotype (%),U2OS; [2],70% and 87%
same,Population Apoptotic (%),U2OS; [3],100% and 94%
same,Population Fragmented Nuclei (%),U2OS; [3],9% and 10%
same,Population Healthy Nuclei (%),U2OS; [3],18% and 14%
same,Population Hoechst High Intensity Objects (%),U2OS; [3],4% and 3%
same,Population Membrane Permeable-Phenotype (%),U2OS; [3],75% and 62%
same,Population Mitochondria Different-Phenotype (%),U2OS; [3],100% and 53%
same,Population Mitotic Cells (%),U2OS; [3],0% and 5%
same,Population Normal (%),U2OS; [3],95% and 96%
same,Population Pyknosed Nuclei (%),U2OS; [3],72% and 75%
same,Population Tubulin-Different-Phenotype (%),U2OS; [3],75% and 96%
same,Population Apoptotic (%),Fibroblast; [4],58% and 50%
same,Population Fragmented Nuclei (%),Fibroblast; [4],7% and 16%
same,Population Healthy Nuclei (%),Fibroblast; [4],50% and 56%
same,Population Hoechst High Intensity Objects (%),Fibroblast; [4],0% and 1%
same,Population Membrane Permeable-Phenotype (%),Fibroblast; [4],10% and 9%
same,Population Mitochondria Different-Phenotype (%),Fibroblast; [4],5% and 6%
same,Population Mitotic Cells (%),Fibroblast; [4],41% and 49%
same,Population Normal (%),Fibroblast; [4],100% and 98%
same,Population Pyknosed Nuclei (%),Fibroblast; [4],42% and 27%
same,Population Tubulin-Different-Phenotype (%),Fibroblast; [4],58% and 39%
same,Total Cell Count,Fibroblast; [4],178 and 249
same,Population Apoptotic (%),Fibroblast; [5],63% and 51%
same,Population Fragmented Nuclei (%),Fibroblast; [5],9% and 14%
same,Population Healthy Nuclei (%),Fibroblast; [5],42% and 36%
same,Population Hoechst High Intensity Objects (%),Fibroblast; [5],0%
same,Population Membrane Permeable-Phenotype (%),Fibroblast; [5],33% and 29%
same,Population Mitochondria Different-Phenotype (%),Fibroblast; [5],24% and 26%
same,Population Mitotic Cells (%),Fibroblast; [5],36% and 49%
same,Population Normal (%),Fibroblast; [5],100% and 99%
same,Population Pyknosed Nuclei (%),Fibroblast; [5],47% and 48%
same,Population Tubulin-Different-Phenotype (%),Fibroblast; [5],24% and 17%
same,Total Cell Count,Fibroblast; [5],191 and 207
same,Population Apoptotic (%),Fibroblast; [6],81% and 86%
same,Population Fragmented Nuclei (%),Fibroblast; [6],16% and 21%
same,Population Healthy Nuclei (%),Fibroblast; [6],39% and 36%
same,Population Hoechst High Intensity Objects (%),Fibroblast; [6],0%
same,Population Membrane Permeable-Phenotype (%),Fibroblast; [6],13% and 8%
same,Population Mitochondria Different-Phenotype (%),Fibroblast; [6],6% and 5%
same,Population Mitotic Cells (%),Fibroblast; [6],18% and 14%
same,Population Normal (%),Fibroblast; [6],99% and 100%
same,Population Pyknosed Nuclei (%),Fibroblast; [6],43% and 42%
same,Population Tubulin-Different-Phenotype (%),Fibroblast; [6],25% and 18%
same,Total Cell Count,Fibroblast; [6],189 and 238
same,Population Apoptotic (%),Fibroblast; [1],76% and 74%
same,Population Fragmented Nuclei (%),Fibroblast; [1],15% and 16%
same,Population Healthy Nuclei (%),Fibroblast; [1],37% and 28%
same,Population Hoechst High Intensity Objects (%),Fibroblast; [1],0%
same,Population Membrane Permeable-Phenotype (%),Fibroblast; [1],20% and 9%
same,Population Mitochondria Different-Phenotype (%),Fibroblast; [1],52% and 73%
same,Population Mitotic Cells (%),Fibroblast; [1],23% and 25%
same,Population Normal (%),Fibroblast; [1],99%
same,Population Pyknosed Nuclei (%),Fibroblast; [1],47% and 55%
same,Population Tubulin-Different-Phenotype (%),Fibroblast; [1],50% and 36%
same,Total Cell Count,Fibroblast; [1],193 and 186
same,Population Apoptotic (%),Fibroblast; [2],86% and 96%
same,Population Fragmented Nuclei (%),Fibroblast; [2],15% and 24%
same,Population Healthy Nuclei (%),Fibroblast; [2],46% and 36%
same,Population Hoechst High Intensity Objects (%),Fibroblast; [2],0% and 1%
same,Population Membrane Permeable-Phenotype (%),Fibroblast; [2],19% and 21%
same,Population Mitochondria Different-Phenotype (%),Fibroblast; [2],4% and 6%
same,Population Mitotic Cells (%),Fibroblast; [2],13% and 3%
same,Population Normal (%),Fibroblast; [2],100% and 98%
same,Population Pyknosed Nuclei (%),Fibroblast; [2],38%
same,Population Tubulin-Different-Phenotype (%),Fibroblast; [2],24% and 27%
same,Total Cell Count,Fibroblast; [2],178 and 207
same,Population Apoptotic (%),Fibroblast; [3],85% and 88%
same,Population Fragmented Nuclei (%),Fibroblast; [3],14% and 22%
same,Population Healthy Nuclei (%),Fibroblast; [3],35% and 28%
same,Population Hoechst High Intensity Objects (%),Fibroblast; [3],1%
same,Population Membrane Permeable-Phenotype (%),Fibroblast; [3],7% and 16%
same,Population Mitochondria Different-Phenotype (%),Fibroblast; [3],37% and 27%
same,Population Mitotic Cells (%),Fibroblast; [3],14% and 11%
same,Population Normal (%),Fibroblast; [3],98%
same,Population Pyknosed Nuclei (%),Fibroblast; [3],50% and 49%
same,Population Tubulin-Different-Phenotype (%),Fibroblast; [3],70% and 53%
same,Total Cell Count,Fibroblast; [3],184 and 191
